Shown are actives, neighbours in structure and some others; about 1.3% of the full set was active somewhere.
Hck Nef HTS: inhibitors of human Hck kinase activated by Nef; P08631; AID 463187; inhibition, % at 20 µM; actives 0.68% (n = 220,000); Recombinant Hck-YEEI plus Nef, Z-Lyte FRET kinase assay;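 active = Hck-Nef kinase inhibition above about 50%, limit read from the data; inactive = inhibition below that limit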;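 also: 0% = DMSO with Hck plus Nef and 100% = Hck alone without Nef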
Target sequence (P08631 whole entry, looked up): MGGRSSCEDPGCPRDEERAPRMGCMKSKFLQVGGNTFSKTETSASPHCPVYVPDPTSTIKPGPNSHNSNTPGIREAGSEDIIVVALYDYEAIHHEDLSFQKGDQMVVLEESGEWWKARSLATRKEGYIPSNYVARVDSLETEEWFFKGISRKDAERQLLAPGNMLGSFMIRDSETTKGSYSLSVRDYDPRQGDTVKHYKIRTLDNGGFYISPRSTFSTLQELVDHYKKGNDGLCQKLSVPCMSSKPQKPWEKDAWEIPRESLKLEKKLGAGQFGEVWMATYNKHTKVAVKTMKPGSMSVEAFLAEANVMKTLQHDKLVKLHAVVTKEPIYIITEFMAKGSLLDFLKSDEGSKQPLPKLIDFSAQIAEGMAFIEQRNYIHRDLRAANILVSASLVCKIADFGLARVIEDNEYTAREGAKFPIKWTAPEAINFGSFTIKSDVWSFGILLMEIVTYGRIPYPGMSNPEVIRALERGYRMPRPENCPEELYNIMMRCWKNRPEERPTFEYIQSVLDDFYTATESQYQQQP
Rad51 HR inh: blocks human Rad51 in homologous recombination; hRad51 DNA strand exchange, fluorescence dequenching; inhibition, % at 10 µM; actives 0.085% (n = 200,000); AID 1385;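 active = inhibition above 40% at the single screening dose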;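 also: 0% = DMSO control wells and 100% = blanks with heterologous ssDNA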
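Test system: preformed human Rad51 ssDNA filaments. Compound dosing: single dose, 10 µM final compound. Incubation: filaments 15 min 37 °C, then compound 30 min. Technique: FRET fluorescence dequenching, excitation 485 nm, emission 520 nm. Read-out basis: percent inhibition from fluorescence, normalised to plate control and blank means. Benchmarks: plate controls and plate blanks.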
Mdm2 ligase inh: inhibitors of human Mdm2 E3 ubiquitin ligase | signal enhancement, % at 5 µM | cell-based MDM2 ubiquitination luciferase reporter, 2 h; 0 = plate control, 100 = twice control, blank-subtracted | actives 0.11% (n = 210,000) | Q00987;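 active = signal enhancement of 30% or more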;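 also: luminescence tracks abundance of the self-degrading MDM2-luciferase fusion protein; higher signal means inhibition of MDM2 E3 ligase activity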
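Assay system: stable mammalian line carrying autodegrading MDM2–luciferase fusion reporter; amount: 2000 cells seeded into each well; buffer or medium: DMEM; benchmarks: plate control and blank wells; signal: luciferase luminescence; timing: 2 h compound exposure at 37 °C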
TAG inh: triacylglycerol accumulation inhibition. H9c2 cells, Nile Red lipid (TAG) fluorescence; cells loaded with 200 µM oleic acid. inhibition, % at 12.5 µM. actives 0.66% (n = 230,000). AID 651582;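 active = pattern-corrected inhibition of lipid staining of at least 50% with the nuclear-stain viability signal not falling by more than 50%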;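 also: 0% = DMSO wells and 100% = triacsin C control wells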
PKD1 kinase inh: PKD1 (human) kinase inhibition. AID 797. inhibition, % (test concentration not listed). actives 0.056% (n = 200,000). Q15139. PKD1 kinase fluorescence polarization assay; in the data active = inhibition above about 50%
PERK inhibitor: blocks human PERK kinase. Q9NZJ5. CHO PERK-DD fusion, SEAP luminescence translation reporter. inhibition, % at 5.6 µM. actives 0.17% (n = 220,000);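 active = inhibition above the mean inhibition of all tested compounds plus 3 SD, set separately per screening campaign, cut at about 2.9% in these data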;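 also: PERK kinase domain activated by AP20187 dimerizer at 100 nM; 0% = DMSO with dimerizer and 100% = rapamycin at 8.4 µM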
Hck Nef conf: confirmation of Hck-Nef kinase inhibitors; shares compounds with Hck Nef HTS; Recombinant Hck-YEEI:Nef, Z-Lyte FRET kinase assay; calls only at 10 µM; actives 28% (n = 1,300); AID 463188;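 active = average inhibition of at least 50%, with Z-scores no higher than 3 in both the phospho-tyrosine peptide and fluorescence counterscreens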
Numbers without * were called inactive; i = inactive; · = not tested or not shown; + = active, no number.

SMILES	Hck Nef HTS	Rad51 HR inh	Mdm2 ligase inh	TAG inh	PKD1 kinase inh	PERK inhibitor	Hck Nef conf
O=c1cc(CCl)nc2sc3ccccc3n12	61*	-9	-5	7	2	2	i
CCN(CC)c1nc2ccccc2nc1-n1nc(C)cc1C	103*	0	-5	·	-3	0	i
O=C(Nc1ccccc1C(=O)NC(Cc1ccccc1)C(=O)NC1CCCCC1)c1ccccc1 (stereo unspecified)	7	·	·	22	1	0	·
COc1ccc(-c2cc(C(=O)Oc3ccc([N+](=O)[O-])cc3)c3ccccc3n2)cc1	2	3	-32	6	4	0	·
Cc1cc(C)nc(/N=C(\N)Nc2ccc(C(C)C)cc2)n1	14	0	-15	2	·	-2	·
CC(C)CCNC(=O)C(c1ccco1)N(Cc1ccccc1)C(=O)c1snc(C(N)=O)c1N (stereo unspecified)	4	-1	-38	·	1	-1	·
Cc1ccc(N(C(=O)c2snc(C(N)=O)c2N)C(C(=O)NCCC(C)C)c2ccco2)cc1 (stereo unspecified)	75*	7	-15	2	0	0	·
Cc1ccc2c(c1)C1C=CCC1C(C(=O)O)N2 (stereo unspecified)	8	·	-12	·	-8	0	·
Cc1cccc(Nc2nc(N)nc(-c3oc4ccccc4c3C)n2)c1	7	0	-4	20	·	-2	·
Cc1cc(NC(=O)CCC(=O)N(CC2CCCO2)C(C(=O)NC2CCCC2)c2cccnc2)no1 (stereo unspecified)	-1	-4	13	-9	-1	0	·
CCS(=O)(=O)c1ccc2oc(Nc3cccc(OC)c3)nc2c1	0	3	-6	25	-2	0	·
CCOC(=O)Cc1c(C)nc2c(-c3ccccc3)c(C)[nH]n2c1=O	0	-6	-5	·	-12	3.0*	·
CCOc1ccc(S(=O)(=O)N(CC(=O)N/N=C/c2cccs2)c2ccc(C)cc2)cc1	1	-8	4	·	-2	-1	·
COc1ccccc1OCCOc1ccc(/C=C2/C(=N)N3OC(C)=CC3=NC2=O)cc1OC	89*	-12	-11	27	6	1	+
CCN(CC)S(=O)(=O)c1ccc(OC)c(NC(=O)COc2ccccc2[N+](=O)[O-])c1	53*	·	·	13	-1	1	i
Cc1ccc(CN2C(=O)N/C(=C\c3ccc(-c4ccc(C(=O)O)cc4C)o3)C2=O)cc1	60*	7	-7	-2	·	0	i
Cn1cnc(S(=O)(=O)NC2CCN(Cc3c(F)cccc3Cl)CC2)c1	·	·	·	3	·	·	·
CCc1c(C)c(C#N)c2nc3ccccc3n2c1-n1nc(C)cc1C	0	·	-5	·	-8	-1	·
COCCN(Cc1ccc(OC)cc1)c1c(C)nc2ccc(C(=O)NCCc3c[nH]c4ccccc34)cn12	·	·	·	8	·	·	·
CS(=O)(=O)N1CCN(c2ccc([N+](=O)[O-])c(NCc3ccccc3)c2)CC1	2	·	-10	-8	0	1	·
Cc1ccc(-c2nc3c(c(=O)[nH]c(=O)n3Cc3ccccc3)n2C)s1	58*	-18	-9	·	·	-1	i
COc1ccc(/C=C2\SC(=N)N(c3ccc(F)cc3)C2=O)cc1OC	63*	11	-5	·	6	1	+
COc1cccc(NC(=O)N(C)C[C@H]2Oc3cc(C#Cc4ccncc4)ccc3S(=O)(=O)N([C@H](C)CO)C[C@H]2C)c1	·	·	·	8	·	·	·
Cc1cccc(C(=O)NC(CC(=O)O)c2ccc(OC3CCCC3)cc2)c1[N+](=O)[O-] (stereo unspecified)	4	44*	-2	-3	3	2	·
Cc1cc(Br)ccc1NC(=O)CNC(=O)Cn1ncc(Cl)c(Cl)c1=O	3	·	-3	56*	5	0	·
SMILES	Hck Nef HTS	Rad51 HR inh	Mdm2 ligase inh	TAG inh	PKD1 kinase inh	PERK inhibitor	Hck Nef conf
CCNC(=S)NNC(=O)c1cccn(Cc2ccc(Cl)cc2Cl)c1=O	2	5	-13	·	-30	2	·
COc1ccccc1-c1nnc(Nc2nc3c(OC)cccc3s2)o1	-12	3	39*	67*	0	-1	·
O=C(O)COc1ccc(/C=N/NC(=O)c2ccc(-c3csc(Nc4ccc(Cl)cc4)n3)cc2)cc1	75*	7	·	21	·	1	+
COC(=O)C1=CN(CCOC23CC4CC(CC(C4)C2)C3)C=C(C(=O)OC)C1c1ccsc1	70*	-4	-8	-23	-4	0	i
COc1cc(OC)c2c(-c3ccccc3)cc(=O)oc2c1C(CC(=O)N1CCCC1)c1ccc2c(c1)OCO2 (stereo unspecified)	15	-3	4	7	·	·	·
CCCC(=O)Nc1ccc(Cl)c(NC(=O)c2cccc(OC)c2)c1	60*	39	1	12	6	2	i
O=c1[nH]c(-c2ccc(F)cc2)nc2c1sc(=S)n2-c1ccccc1	1	25	-25	·	0	1	·
Cc1ccc(S(=O)(=O)N2CCCCC2)cc1NC(=O)Cn1ncc(Cl)c(Cl)c1=O	·	·	·	48	·	·	·
CCC(C(=O)Nc1cccc(C(=O)O)c1C)c1ccccc1 (stereo unspecified)	6	-7	-19	·	0	3.5*	·
O=C(NC(=S)NCCCN1CCOCC1)c1cccc2ccccc12	23	2	5	9	-2	0	·
S=c1[nH]nc(-c2cccc(Cl)c2)n1CCN1CCCCC1	6	·	1	·	-5	0	·
CC(=O)C1C(c2ccc3ncccc3c2)NC(=O)NC1(O)C(F)(F)F (stereo unspecified)	52*	-6	-1	·	-3	2	i
COc1cc([N+](=O)[O-])cc(/C=N/NC(=O)C(C)Nc2cccc(C)c2)c1O (stereo unspecified)	43	-3	-1	2	5	1	·
Cc1cc(C(=O)CSc2nnc(Nc3ccccc3)s2)c(C)n1CC1CCCO1 (stereo unspecified)	-3	9	31*	26	-7	0	·
CCN(C[C@H]1N[C@@](CC)(C(=O)OC)[C@H]2C(=O)N(Cc3ccccc3)C(=O)[C@@H]12)S(=O)(=O)c1ccc(-c2ccccc2)cc1	·	·	·	45	·	·	·
CC(C)N1CCc2c(sc(NC(=O)c3ccc4ccccc4c3)c2C(N)=O)C1	·	·	·	32	·	·	·
CCCCCc1cc(=O)oc2c(C(CCN3CCCC(C)C3)c3cc(OC)c(OC)c(OC)c3)c(OC)cc(OC)c12 (stereo unspecified)	8	-14	-8	79	·	·	·
O=C(Cc1csc(N2CCOCC2)n1)N/N=C/c1ccc(O)c(O)c1O	66*	11	-32	13	-6	-1	i
O=C(NC1CC1)c1cc(-c2ccco2)nc2ccccc12	72*	16	-5	0	·	2	+
N#Cc1cc[n+](CC(=O)c2ccc(NC(=O)c3ccccc3)cc2)cc1	9	-17	-6	8	·	1	·

Screening results (PubChem BioAssay)
